Consider eleven compounds from ChEMBL document CHEMBL1127310, “Synthesis and anticonvulsant activities of alpha-acetamido-N-benzylacetamide derivatives containing an electron-deficient alpha-heteroaromatic substituent” (1994).

A word on the ED50: it is the dose that gives a 50% effect, or the effect in half of the subjects. What is called TD50 is the dose at which the toxic effect under study appears in half of the subjects. Read a low TD50 as greater toxicity.

Common to all, as to assay type: functional
The nature of assay [1]: Protective Index was determined using the ratio of TD50/ED50 value. Put shortly:
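PI is TD50/ED50 in ip-dosed mice. TD50 comes from the rotorod or the horizontal screen test. ED50 comes from the MES test. Not determined when there was no MES activity below 100 mg/kg.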

Assay [2] relates to Mus musculus. The assay can be described thus: Effective dose required to prevent tonic extension of the hind limbs in mice in the maximal electroshock seizures (MES) test when administered intraperitoneally. To be noted: Hindlimb, ip. A digest of the protocol: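 Male Carworth Farms No. 1 mice, drug given ip. Seizures elicited by 60-cycle alternating current, 50 mA, for 0.2 s via corneal electrodes. Protection means no tonic hind-limb extension. Phase I screen at 30, 100 and 300 mg/kg. Dose-response then run at varied doses, normally eight mice per dose, at time of peak effect (0.5 h or 0.25 h).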

The species entered for assay [3] is Mus musculus. The experiment in a line: Median neurologically impairing dose was determined in mice using the rotarod test. Put shortly: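 Male Carworth Farms No. 1 mice dosed ip and placed on a 1-in. knurled rod turning at 6 rpm. Neurotoxicity means failure to stay on the rod for 1 min. Four mice per dose in the screen, then normally eight mice per dose for the dose-response, at time of peak effect.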

The structures appear in SMILES notation.

As to `CC(=O)NC(C(=O)NCc1ccccc1)c1ncccn1` (centres undefined), in assay [1], the PI worked out at 7. In the assay with Mus musculus [2], this compound gave an ED50 of 8.1 mg/kg. This compound also gave a TD50 in the assay filed under Mus musculus [3] of 56.7 mg/kg.

Compound `CC(=O)NC(C(=O)NCc1ccccc1)c1ccc[nH]1` (centres undefined) registered a TD50 in the assay filed under Mus musculus [3] of less than 100 mg/kg. Turning to `CC(=O)NC(C(=O)NCc1ccccc1)c1ncco1` (centres undefined), the PI in assay [1] was found to be 3.7. The compound also came in with a TD50 in the assay listed under Mus musculus [3] of 38.6 mg/kg.

For the compound `CC(=O)NC(C(=O)NCc1ccccc1)c1ccco1` (centres undefined), in assay [1], the PI was greater than 3.9. In the assay listed under Mus musculus [3], the TD50 is roughly 40 mg/kg. Turning to `CC(=O)NC(C(=O)NCc1ccccc1)c1cccs1` (centres undefined), the TD50 in the assay listed under Mus musculus [3] is less than 100 mg/kg.

In the assay listed under Mus musculus [3], `CCC1(c2ccccc2)C(=O)NC(=O)NC1=O` [PHENOBARBITAL] had a TD50 of 69 mg/kg. For the compound `CC(=O)NC(C(=O)NCc1ccccc1)c1cnccn1` (centres undefined), the PI in assay [1] amounted to 3.9. The same compound registered an ED50 with Mus musculus [2] of 14.8 mg/kg. Further, the TD50 in the assay listed under Mus musculus [3] was determined as 58.2 mg/kg.

As for `CC(=O)NC(C(=O)NCc1ccccc1)c1ccccn1` (centres undefined), in the assay with Mus musculus [2], the 50% effect level (ED50) was put at a dose of 10.8 mg/kg. Further, the TD50 in the assay listed under Mus musculus [3] was less than 100 mg/kg. The compound `CC(=O)NC(C(=O)NCc1ccccc1)c1ccccc1` (centres undefined) gave a TD50 in the assay filed under Mus musculus [3] greater than 40 mg/kg. As for `CC(=O)NC(C(=O)NCc1ccccc1)c1ccsc1` (centres undefined), the TD50 in the assay listed under Mus musculus [3] was less than 100 mg/kg.

In the case of `CC(=O)NC(C(=O)NCc1ccccc1)c1nccs1` (centres undefined), the PI in assay [1] was 5.7. This compound showed a TD50 in the assay listed under Mus musculus [3] of 69.1 mg/kg.
